In ChEMBL document CHEMBL1157613, “Salicylic acid based small molecule inhibitor for the oncogenic Src homology-2 domain containing protein tyrosine phosphatase-2 (SHP2)” (J Med Chem, 2010):
Calls of active or inactive are those of the source. The rule behind the calls is not given here.

Assays:
[1] = target: T1, Tyrosine-protein phosphatase non-receptor type 11 (Homo sapiens, UniProt Q06124); experiment: Inhibition of SHP2 […] expressed in Escherichia coli BL21 (DE3) assessed as inhibition of p-nitrophenyl phosphate hydrolysis at pH 7 by spectrophotometry
T1 sequence (Q06124 whole entry): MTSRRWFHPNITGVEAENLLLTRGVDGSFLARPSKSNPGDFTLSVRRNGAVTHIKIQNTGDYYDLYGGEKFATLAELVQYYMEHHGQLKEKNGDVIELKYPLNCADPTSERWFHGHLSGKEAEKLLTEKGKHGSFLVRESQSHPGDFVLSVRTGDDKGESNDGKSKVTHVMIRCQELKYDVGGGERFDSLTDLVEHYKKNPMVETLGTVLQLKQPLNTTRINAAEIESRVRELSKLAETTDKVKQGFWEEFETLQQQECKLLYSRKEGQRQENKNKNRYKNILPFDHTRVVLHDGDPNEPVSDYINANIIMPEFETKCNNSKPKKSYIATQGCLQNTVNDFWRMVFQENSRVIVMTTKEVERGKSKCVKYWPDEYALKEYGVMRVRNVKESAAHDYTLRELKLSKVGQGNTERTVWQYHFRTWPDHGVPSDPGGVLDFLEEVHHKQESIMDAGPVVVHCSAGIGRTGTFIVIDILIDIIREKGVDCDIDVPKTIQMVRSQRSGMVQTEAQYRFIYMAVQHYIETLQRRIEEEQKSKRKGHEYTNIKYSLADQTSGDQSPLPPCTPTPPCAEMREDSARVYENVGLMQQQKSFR

[2] = target: T2, Tyrosine-protein phosphatase non-receptor type 11 (Homo sapiens) (UniProt Q06124); experiment: Inhibition of SHP2-dependent ERK1/2 activation in EGF-stimulated HEK293 cells assessed as phosphorylated ERK1/2 level at 20 uM treated for 3 hrs before EGF challenge measured after 60 mins of EGF stimulation by immunoblot analysis; type: cell-based
T2 sequence (whole entry): T1 sequence (Q06124 whole entry)
Method in brief: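 HEK293 cells in DMEM with 10% FCS, 4 × 10^5 per well, grown 24 h. They were serum-deprived 16 h, given vehicle or compound at 0-20 μM for 3 h, then stimulated with EGF 2 ng/mL for 60 min. Lysates (30 μg) were run on 10% SDS-PAGE and immunoblotted for phospho-ERK1/2, normalised to total ERK1/2.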

Structure (SMILES) | IC50 [1] [µM] | inhibition [2]
Cn1c(-c2ccccc2)c(-c2cn(CCC(=O)Nc3ccccc3)nn2)c2cc(C(=O)O)c(O)cc21 | 86 | inactive
Cn1c(-c2ccccc2)c(-c2cn(CC(=O)NC3c4ccccc4-c4ccccc43)nn2)c2cc(C(=O)O)c(O)cc21 | 10.4 | 
C#Cc1c(-c2ccccc2)n(C)c2cc(O)c(C(=O)O)cc12 | 212 | 
Cn1c(-c2ccccc2)c(-c2cn(CCCC(=O)Nc3ccc(-c4ccccc4)cc3)nn2)c2cc(C(=O)O)c(O)cc21 | 12 | 

Compounds with a lower IC50 [1], results first:

IC50 [1] [µM] | inhibition [2] | Structure (SMILES)
9.3 |  | Cn1c(-c2ccccc2)c(-c2cn(CC(=O)Nc3ccc(-c4ccccc4)cc3)nn2)c2cc(C(=O)O)c(O)cc21
9.1 |  | Cn1c(-c2ccccc2)c(-c2cn(CC(=O)Nc3nc4ccccc4s3)nn2)c2cc(C(=O)O)c(O)cc21
8 |  | Cn1c(-c2ccccc2)c(-c2cn(CCCCC(=O)N3c4ccccc4Sc4ccccc43)nn2)c2cc(C(=O)O)c(O)cc21
7.8 |  | Cn1c(-c2ccccc2)c(-c2cn(CC(=O)Nc3ccc(N4CCOCC4)cc3)nn2)c2cc(C(=O)O)c(O)cc21
